≈ marks a conversion by molar mass, not a printed value. Values belong to the molecule of their own block, whether it stands above or below them.
Columns and labels:
[1] = target: T1, Epidermal growth factor receptor (Homo sapiens, UniProt P00533, L858R); test: Inhibition of EGFR L858R mutant phosphorylation in human patient derived H3255 cells incubated for 3 hrs by ELISA method; format: cell-based
[2] = Oral bioavailability in balb/c mouse at 20 mg/kg by liquid chromatography-tandem mass spectrometry; format: ADME, organism-based; details: in vivo
Outline: (§1)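 Rodent PK in male balb/c mice and male Wistar rats; plasma drug levels by LC-MS/MS. Mouse oral dosing at 20 mg/kg, with compounds given as a 0.5% methylcellulose/0.5% Tween 80 suspension or as solutions (PEG300/D5W, or ethanol/PEG300 with Solutol or D5W), depending on compound.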

[3] = target: T2, Epidermal growth factor receptor (Homo sapiens, UniProt P00533, L858R/T790M); test: Inhibition of EGFR L858R/T790M mutant phosphorylation in human patient derived H1975 cells incubated for 3 hrs by ELISA method; format: cell-based
Cytochrome P450 2D6 = Cytochrome P450 2D6 (Homo sapiens, UniProt P10635); test: Inhibition of CYP2D6 (unknown origin); format: ADME
[4] = Aqueous solubility of the compound at pH 6.8; format: physicochemical
[5] = Glutathione reactivity assessed as GSH adduct formation incubated for 1 hr using 10 mM glutathione
Outline: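 Compound incubated 1 h with 10 mM glutathione; GSH adduct formation measured.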

[6] = target: T3, Epidermal growth factor receptor (Homo sapiens, UniProt P00533); test: Inhibition of wild type EGFR phosphorylation in human HaCaT cells incubated for 3 hrs by ELISA method; format: cell-based
[7] = Inhibition of EGFR E746 to A750 deletion mutant phosphorylation in human patient derived HCC827 cells incubated for 3 hrs by ELISA method; format: cell-based; details: HCC827, 3 h
Outline: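 HCC827 cells plated at 7500/well in 5% FBS/RPMI and left overnight at 37 °C. Then 3 h with a 12-point compound dilution series, no EGF stimulation. Lysed in Triton/protease/phosphatase-inhibitor buffer. Phospho-EGFR (Y1173) read by sandwich ELISA: anti-EGFR capture, anti-phospho-EGFR, anti-rabbit-HRP, chemiluminescence. IC50 from at least duplicates.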

Cytochrome P450 2C9 = Cytochrome P450 2C9 (Homo sapiens, UniProt P11712); test: Inhibition of CYP2C9 (unknown origin); format: ADME
[8] = Intrinsic clearance in human liver microsomes; format: ADME; details: read-out: CLH
Cytochrome P450 3A4 = Cytochrome P450 3A4 (Homo sapiens, UniProt P08684); test: Inhibition of CYP3A4 (unknown origin); format: ADME
[9] = Clearance in balb/c mouse at 5 mg/kg, iv by liquid chromatography-tandem mass spectrometry; format: ADME, organism-based; details: in vivo; outline: as §1
[10] = AUC in balb/c mouse at 20 mg/kg, po by liquid chromatography-tandem mass spectrometry; format: ADME, organism-based; details: in vivo; outline: as §1
[11] = Intrinsic clearance in mouse liver microsomes; format: ADME; details: read-out: CLH
[12] = target: T2, Epidermal growth factor receptor; test: Inhibition of N-terminal 6x-HIS-tagged human recombinant EGFR (696 to 1022 residues) L858R/T790M mutant expressed in Sf9 cells pre-incubated for 90 mins followed by 10 uM ATP addition by HTRF assay
[13] = target: T1, Epidermal growth factor receptor; test: Inhibition of N-terminal 6x-HIS-tagged human recombinant EGFR (696 to 1022 residues) L858R mutant expressed in Sf9 cells pre-incubated for 90 mins followed by 10 uM ATP addition by HTRF assay
[14] = target: T3, Epidermal growth factor receptor; test: Inhibition of N-terminal 6x-HIS-tagged wild type human recombinant EGFR (696 to 1022 residues) expressed in Sf9 cells pre-incubated for 90 mins followed by 10 uM ATP addition by HTRF assay
[15] = target: T2, Epidermal growth factor receptor; test: Inhibition of N-terminal 6x-HIS-tagged human recombinant EGFR (696 to 1022 residues) L858R/T790M mutant expressed in Sf9 cells pre-incubated for 90 mins followed by 1 mM ATP addition by HTRF assay
Outline: (§2)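 HTRF kinase assay on the EGFR L858R-T790M kinase domain at 1 mM ATP. Compound with either no preincubation or a 90 min enzyme/compound preincubation.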

[16] = target: T2, Epidermal growth factor receptor; test: Inhibition of N-terminal 6x-HIS-tagged human recombinant EGFR (696 to 1022 residues) L858R/T790M mutant expressed in Sf9 cells pre-incubated for 0 mins followed by 1 mM ATP addition by HTRF assay; outline: as §2
[17] = Antitumor activity against human NCI-H1975 cells xenografted in Foxn1 nude mouse assessed as reduction in tumor volume at 25 mg/kg, po qd for 5 days relative to untreated control; format: functional
Outline: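 Female Foxn1 nude mice, H1975 cells inoculated subcutaneously. Randomized into groups once tumors reached 150−200 mm³, then dosed by oral gavage once daily for 5 days in 0.5% MC/0.5% Tween80 suspension (10 μL/g). Tumor volumes by caliper, (length × width × width)/2. %T/C = 100 × ΔT/ΔC, or % regression = 100 × ΔT/T_initial when ΔT < 0. Body weight recorded daily.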

[18] = Time duration during which free plasma concentration stays above in-vitro IC50 level in human NCI-H1975 cells xenografted Foxn1 nude mouse at 25 mg/kg, po qd for 5 days; format: ADME, organism-based; details: in vivo, 120 h
Outline: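 H1975 xenografts in Foxn1 nude mice, oral dosing once daily for 5 days. Plasma sampled after the last dose on day 5, at 30 min, 3 h, 7 h and 24 h. Free drug exposure was compared with in vitro cellular IC50 across the dosing interval.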

Mus musculus = test: Toxicity in human NCI-H1975 cells xenografted Foxn1 nude mouse assessed as change in body weight at 25 mg/kg, po qd for 5 days (reference value: […]); format: organism-based; details: in vivo, 120 h

T2 sequence (P00533 25-1210 T790M/L858R limits assumed): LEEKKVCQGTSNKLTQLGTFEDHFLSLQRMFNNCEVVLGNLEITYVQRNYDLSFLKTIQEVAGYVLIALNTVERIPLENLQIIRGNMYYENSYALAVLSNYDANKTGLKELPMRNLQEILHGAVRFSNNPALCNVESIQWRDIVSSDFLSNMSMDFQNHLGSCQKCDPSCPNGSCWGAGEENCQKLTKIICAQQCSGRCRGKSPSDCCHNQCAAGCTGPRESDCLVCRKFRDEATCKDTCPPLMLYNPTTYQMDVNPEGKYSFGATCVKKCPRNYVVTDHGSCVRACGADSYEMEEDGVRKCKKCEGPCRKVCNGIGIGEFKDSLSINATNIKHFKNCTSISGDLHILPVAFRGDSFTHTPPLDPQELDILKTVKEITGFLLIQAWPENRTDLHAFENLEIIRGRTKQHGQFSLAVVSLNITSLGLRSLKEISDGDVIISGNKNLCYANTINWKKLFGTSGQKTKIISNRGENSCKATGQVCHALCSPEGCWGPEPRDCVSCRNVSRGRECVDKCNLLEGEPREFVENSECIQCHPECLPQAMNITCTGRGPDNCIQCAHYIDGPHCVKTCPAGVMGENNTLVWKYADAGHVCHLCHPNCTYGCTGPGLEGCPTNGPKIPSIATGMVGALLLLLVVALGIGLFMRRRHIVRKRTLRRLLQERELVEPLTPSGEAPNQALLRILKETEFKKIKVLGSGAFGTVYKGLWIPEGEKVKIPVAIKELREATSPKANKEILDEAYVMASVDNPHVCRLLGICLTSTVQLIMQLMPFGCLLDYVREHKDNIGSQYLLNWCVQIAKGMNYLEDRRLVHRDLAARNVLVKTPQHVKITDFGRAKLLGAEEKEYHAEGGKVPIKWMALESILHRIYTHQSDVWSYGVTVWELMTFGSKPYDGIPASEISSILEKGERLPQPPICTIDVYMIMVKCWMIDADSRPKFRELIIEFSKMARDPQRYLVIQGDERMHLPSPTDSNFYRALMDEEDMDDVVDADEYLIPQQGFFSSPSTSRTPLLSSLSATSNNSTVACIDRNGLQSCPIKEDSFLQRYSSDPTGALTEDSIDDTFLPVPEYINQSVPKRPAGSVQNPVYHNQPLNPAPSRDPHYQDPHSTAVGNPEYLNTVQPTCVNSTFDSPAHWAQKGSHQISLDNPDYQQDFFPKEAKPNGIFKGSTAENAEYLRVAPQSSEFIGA
T1 sequence (P00533 25-1210 L858R limits assumed): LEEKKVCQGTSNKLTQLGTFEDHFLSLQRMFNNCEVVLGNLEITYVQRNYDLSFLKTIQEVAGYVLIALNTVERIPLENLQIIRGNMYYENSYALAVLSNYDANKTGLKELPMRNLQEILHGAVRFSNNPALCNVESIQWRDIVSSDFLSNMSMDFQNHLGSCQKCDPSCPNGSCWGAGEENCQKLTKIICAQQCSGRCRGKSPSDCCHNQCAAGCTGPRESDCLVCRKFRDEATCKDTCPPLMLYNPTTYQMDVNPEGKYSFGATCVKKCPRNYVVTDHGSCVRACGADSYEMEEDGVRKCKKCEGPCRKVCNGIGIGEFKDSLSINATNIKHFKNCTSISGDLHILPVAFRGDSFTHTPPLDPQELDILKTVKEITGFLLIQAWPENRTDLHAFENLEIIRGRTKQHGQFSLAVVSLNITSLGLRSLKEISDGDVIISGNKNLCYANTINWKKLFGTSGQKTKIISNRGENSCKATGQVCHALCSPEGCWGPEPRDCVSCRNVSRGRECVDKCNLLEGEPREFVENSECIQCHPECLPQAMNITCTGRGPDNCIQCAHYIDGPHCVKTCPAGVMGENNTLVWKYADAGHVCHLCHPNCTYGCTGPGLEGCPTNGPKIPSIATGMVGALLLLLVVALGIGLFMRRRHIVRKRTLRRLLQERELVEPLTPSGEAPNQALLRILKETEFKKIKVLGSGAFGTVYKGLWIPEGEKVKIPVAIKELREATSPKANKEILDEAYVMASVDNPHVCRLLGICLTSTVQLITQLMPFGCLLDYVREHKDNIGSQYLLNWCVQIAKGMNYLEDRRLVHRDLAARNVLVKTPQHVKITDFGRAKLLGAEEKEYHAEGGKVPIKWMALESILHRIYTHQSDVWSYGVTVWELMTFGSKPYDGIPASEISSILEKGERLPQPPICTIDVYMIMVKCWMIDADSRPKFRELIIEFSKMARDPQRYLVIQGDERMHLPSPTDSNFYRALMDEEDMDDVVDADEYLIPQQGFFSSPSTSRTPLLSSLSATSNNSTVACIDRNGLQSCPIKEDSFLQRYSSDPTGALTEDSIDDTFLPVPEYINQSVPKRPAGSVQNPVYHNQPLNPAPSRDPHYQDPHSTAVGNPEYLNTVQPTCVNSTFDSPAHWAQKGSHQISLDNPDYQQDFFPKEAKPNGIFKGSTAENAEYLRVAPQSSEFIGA
T3 sequence (P00533 whole entry): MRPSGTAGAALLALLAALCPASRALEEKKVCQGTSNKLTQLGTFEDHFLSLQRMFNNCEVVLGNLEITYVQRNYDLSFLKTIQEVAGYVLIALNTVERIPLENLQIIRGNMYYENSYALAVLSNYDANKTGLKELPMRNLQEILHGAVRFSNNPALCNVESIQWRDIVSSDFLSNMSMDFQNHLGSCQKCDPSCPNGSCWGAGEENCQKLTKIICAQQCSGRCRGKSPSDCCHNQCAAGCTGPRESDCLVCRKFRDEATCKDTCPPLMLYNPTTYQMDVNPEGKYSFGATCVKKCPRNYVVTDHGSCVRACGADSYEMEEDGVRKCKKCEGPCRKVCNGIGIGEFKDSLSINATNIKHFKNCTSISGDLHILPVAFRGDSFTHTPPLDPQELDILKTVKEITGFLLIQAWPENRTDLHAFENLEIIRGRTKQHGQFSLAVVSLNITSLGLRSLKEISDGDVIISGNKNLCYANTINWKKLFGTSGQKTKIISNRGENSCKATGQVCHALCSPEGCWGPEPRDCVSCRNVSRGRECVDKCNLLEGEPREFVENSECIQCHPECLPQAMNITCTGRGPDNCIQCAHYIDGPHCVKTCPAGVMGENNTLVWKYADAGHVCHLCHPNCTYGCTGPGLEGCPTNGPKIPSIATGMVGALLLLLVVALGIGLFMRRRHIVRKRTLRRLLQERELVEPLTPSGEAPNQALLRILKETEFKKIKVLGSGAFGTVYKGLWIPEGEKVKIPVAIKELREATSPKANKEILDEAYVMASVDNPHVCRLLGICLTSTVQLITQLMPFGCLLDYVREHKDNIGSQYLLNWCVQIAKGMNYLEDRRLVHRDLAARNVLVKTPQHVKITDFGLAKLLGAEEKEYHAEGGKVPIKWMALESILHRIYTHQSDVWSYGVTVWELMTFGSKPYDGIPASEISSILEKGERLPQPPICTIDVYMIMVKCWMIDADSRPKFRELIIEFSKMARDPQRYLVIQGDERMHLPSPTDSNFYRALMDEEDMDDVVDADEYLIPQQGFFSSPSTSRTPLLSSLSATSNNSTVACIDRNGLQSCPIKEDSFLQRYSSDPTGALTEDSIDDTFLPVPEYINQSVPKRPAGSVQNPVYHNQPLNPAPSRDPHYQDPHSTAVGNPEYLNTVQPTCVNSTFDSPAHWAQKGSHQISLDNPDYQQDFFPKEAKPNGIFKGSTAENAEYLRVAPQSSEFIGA
Chain of Cytochrome P450 2D6 (P10635 whole entry): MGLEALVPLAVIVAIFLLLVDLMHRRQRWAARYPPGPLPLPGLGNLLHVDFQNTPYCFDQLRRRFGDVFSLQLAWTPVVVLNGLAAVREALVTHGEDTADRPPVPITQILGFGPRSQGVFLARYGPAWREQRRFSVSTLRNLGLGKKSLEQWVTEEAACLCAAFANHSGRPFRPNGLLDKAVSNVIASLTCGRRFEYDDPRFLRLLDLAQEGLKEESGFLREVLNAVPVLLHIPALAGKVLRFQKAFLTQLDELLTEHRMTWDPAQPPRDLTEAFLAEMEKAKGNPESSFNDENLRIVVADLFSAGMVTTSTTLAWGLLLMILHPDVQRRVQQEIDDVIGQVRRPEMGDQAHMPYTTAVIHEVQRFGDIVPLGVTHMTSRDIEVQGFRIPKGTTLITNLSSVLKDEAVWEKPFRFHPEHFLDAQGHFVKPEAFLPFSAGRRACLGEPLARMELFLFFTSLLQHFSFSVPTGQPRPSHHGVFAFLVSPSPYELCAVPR
Chain of Cytochrome P450 2C9 (P11712 whole entry): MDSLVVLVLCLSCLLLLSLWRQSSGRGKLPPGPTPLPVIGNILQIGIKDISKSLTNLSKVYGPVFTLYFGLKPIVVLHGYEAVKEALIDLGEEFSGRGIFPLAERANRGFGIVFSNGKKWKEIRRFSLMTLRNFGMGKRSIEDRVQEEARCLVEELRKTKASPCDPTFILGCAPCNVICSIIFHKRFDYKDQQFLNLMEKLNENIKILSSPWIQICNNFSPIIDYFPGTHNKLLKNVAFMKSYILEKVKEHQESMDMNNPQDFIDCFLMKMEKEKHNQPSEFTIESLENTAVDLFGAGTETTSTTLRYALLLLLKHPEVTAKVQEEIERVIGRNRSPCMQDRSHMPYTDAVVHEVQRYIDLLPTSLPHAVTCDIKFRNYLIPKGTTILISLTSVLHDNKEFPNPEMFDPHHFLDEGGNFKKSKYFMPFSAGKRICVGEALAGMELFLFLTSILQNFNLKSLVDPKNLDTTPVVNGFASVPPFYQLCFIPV
Chain of Cytochrome P450 3A4 (P08684 whole entry): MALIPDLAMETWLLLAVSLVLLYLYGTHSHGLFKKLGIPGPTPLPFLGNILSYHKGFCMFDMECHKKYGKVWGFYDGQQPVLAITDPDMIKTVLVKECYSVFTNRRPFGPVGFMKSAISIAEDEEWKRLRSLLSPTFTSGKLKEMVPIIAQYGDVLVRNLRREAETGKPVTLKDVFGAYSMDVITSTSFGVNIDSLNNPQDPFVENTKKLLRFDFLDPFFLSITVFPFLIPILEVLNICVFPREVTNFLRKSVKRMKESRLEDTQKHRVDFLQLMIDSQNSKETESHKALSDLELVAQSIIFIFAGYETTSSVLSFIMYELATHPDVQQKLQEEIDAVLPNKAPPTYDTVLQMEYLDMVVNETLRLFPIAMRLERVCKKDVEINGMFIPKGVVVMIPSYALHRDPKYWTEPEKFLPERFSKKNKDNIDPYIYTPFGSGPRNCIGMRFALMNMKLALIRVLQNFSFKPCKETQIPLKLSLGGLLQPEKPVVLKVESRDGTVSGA

- IC50 [1]: 0.0459 µM
- bioavailability [2]: 40%
- IC50 [3]: 0.00218 µM
- IC50 (Cytochrome P450 2D6): 16.7 µM
- solubility [4]: 10.5 µM (≈ 5.54 µg/mL)
- IC50 [6]: 0.351 µM
- IC50 [7]: 0.0124 µM
- IC50 (Cytochrome P450 2C9): 17.6 µM
- microsomal CLint [8]: 49 µL/min/mg
- IC50 (Cytochrome P450 3A4): 22.2 µM
- clearance [9]: 3.43 L/h/kg
- AUC [10]: 4.39 µM·h
- microsomal CLint [11]: 233 µL/min/mg
Compound: Cc1cccc2nc(NC(=O)c3cccc(C(F)(F)F)c3)n([C@@H]3CCCCN(C(=O)/C=C/CN(C)C)C3)c12
- Drug metabolism [5]: < 5%

- IC50 [12]: 0.14 µM
- IC50 [13]: > 8.48 µM
- IC50 [14]: > 11.8 µM
Compound: Cc1ccc2c(c1)nc(NC(=O)c1cccc(C(F)(F)F)c1)n2[C@H]1CC[C@H](O)CC1

- IC50 [3]: 0.181 µM
- IC50 [6]: > 10 µM
- IC50 [7]: 0.268 µM
- IC50 [15]: 0.01 µM
- IC50 [16]: 22.3 µM
Compound: C=CC(=O)N(C)c1cccc(-n2c(NC(=O)c3cccc(C(F)(F)F)c3)nc3cc(C)ccc32)c1

- IC50 [12]: 0.26 µM
- IC50 [13]: 2 µM
- IC50 [14]: > 50 µM
Compound: O=C(Nc1nc2ccccc2n1[C@H]1CC[C@H](O)CC1)c1cccc(C(F)(F)F)c1

- IC50 [1]: 0.0749 µM
- IC50 [3]: 0.0061 µM
- IC50 [6]: 4.33 µM
- IC50 [7]: 0.0159 µM
- IC50 [15]: < 0.002 µM
- IC50 [16]: 0.83 µM
Compound: C=CC(=O)N1CCCCC(n2c(NC(=O)c3cccc(C(F)(F)F)c3)nc3cc(C)ccc32)C1 (centres undefined)

- IC50 [15]: > 50 µM
- IC50 [16]: > 50 µM
Compound: C=CC(=O)N1CC(n2c(NC(=O)c3cccc(C(F)(F)F)c3)nc3cc(C)ccc32)C1

- IC50 [3]: 0.525 µM
- IC50 [7]: 1.65 µM
- IC50 [15]: 0.05 µM
- IC50 [16]: > 50 µM
Compound: C=CC(=O)NCCCn1c(NC(=O)c2cccc(C(F)(F)F)c2)nc2cc(C)ccc21

- IC50 [12]: 0.47 µM
- IC50 [13]: 2.08 µM
- IC50 [14]: > 42 µM
Compound: CCOCc1ccc2c(c1)nc(NC(=O)c1cccc(C(F)(F)F)c1)n2[C@H]1CC[C@H](O)CC1

- Time [18]: <= 14 hr
Compound: CN(C)C/C=C/C(=O)Nc1cc2c(Nc3ccc(F)c(Cl)c3)ncnc2cc1O[C@H]1CCOC1 [AFATINIB]
- T/C [17]: 38%
- Drug metabolism [5]: 60%
- Activity (Mus musculus): -2.4%

- IC50 [15]: 16.5 µM
- IC50 [16]: > 37.7 µM
Compound: C=CC(=O)N1CCC(n2c(NC(=O)c3cccc(C(F)(F)F)c3)nc3cc(C)ccc32)CC1

- IC50 [15]: > 50 µM
- IC50 [16]: > 50 µM
Compound: C=CC(=O)N1CCCC(n2c(NC(=O)c3cccc(C(F)(F)F)c3)nc3cc(C)ccc32)CC1 (centres undefined)

- IC50 [7]: 0.0095 µM
Compound: C=CC(=O)Nc1cccc(Nc2nc(Nc3ccc(N4CCN(C(C)=O)CC4)cc3OC)ncc2C(F)(F)F)c1 [ROCILETINIB]

- IC50 [12]: 1.37 µM
- IC50 [13]: 11.8 µM
- IC50 [14]: > 50 µM
Compound: Cc1cccc2c1nc(NC(=O)c1cccc(C(F)(F)F)c1)n2[C@H]1CC[C@H](O)CC1

- IC50 [15]: > 50 µM
- IC50 [16]: > 50 µM
Compound: C=CC(=O)N[C@H]1CC[C@@H](n2c(NC(=O)c3cccc(C(F)(F)F)c3)nc3cc(C)ccc32)CC1
